The source made the active and inactive calls. The rule behind the calls is not given here.
Assays:
Bel-7402 [1] = assay: Cell cycle arrest in human Bel7402 cells assessed as accumulation in S-phase at 10 nM after 24 hrs by propidium iodide staining-based flow cytometry (reference value: 27.5 +/- 1%); type: functional
Procedure, shortened: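 BEL-7402 cells exposed for 24 h, then fixed in 70% ethanol at −20 °C for ≥1 h. Stained with 50 μg/mL propidium iodide plus 10 μg/mL RNase A for 30 min in the dark at room temperature. DNA content read by flow cytometry on ≥1.0 × 10⁴ cells per sample.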

Bel-7402 [2] = assay: Induction of DNA damage in human Bel7402 cells assessed as increase in CHK2 phosphorylation at Thr68 residue at 1 to 100 nM after 1 hr by Western blot analysis; type: functional, cell-based
Procedure, shortened: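 BEL-7402 cells (1.5 × 10⁵ per well, 12-well plates) exposed to compounds for 1 h. Phospho-Chk1 Ser345, phospho-Chk2 Thr68 and γH2AX detected by Western blot. Camptothecin at 1 μM served as the DNA-damage reference.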

Bel-7402 [3] = assay: Induction of necrosis in human Bel7402 cells after 72 hrs by trypan blue exclusion assay; type: functional, cell-based
Procedure, shortened: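 BEL-7402 cells seeded at 5 × 10⁴ per well, exposed to compounds 72 h; trypsinized, stained with 0.4% Trypan blue (9:1 dilution) for 3 min; unstained (viable) and stained (necrotic) cells counted separately on a hemocytometer.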

Zip-177 = assay: Cell cycle arrest in human Zip-177 cells assessed as delay in progression of S-phase to G2-phase at 1 to 10 nM pre-treated with aphidicolin for 16 hrs followed by compound addition measured after 24 hrs by propidium iodide staining-based flow cytometric method; type: functional
Procedure, shortened: (§1)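 Exponentially growing cells synchronized in early S phase with 0.2 μg/mL aphidicolin for 16 h. Cells released into fresh medium with or without compound for set times. Ethanol-fixed, stained with PI/RNase, and cell cycle distribution read by flow cytometry. Representative of three independent experiments.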

[4] = Selectivity ratio of IC50 for human MRC5 cells to IC50 for human A549 cells
Procedure, shortened: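 SRB assay: A549 (F-12, 10% FBS) and MRC-5/MRC-9 (EMEM, 10% FBS) treated in triplicate 72 h, fixed with ice-cold 10% TCA, stained with 0.4% SRB in 1% acetic acid, absorbance 540 nm; IC₅₀ by four-parameter logistic fit, mean of ≥3 independent experiments.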

Bel-7402 [5] = assay: Inhibition of DNA synthesis in human Bel7402 cells assessed as BrdU incorporation at 1 nM preincubated for 1 hr followed by BrdU addition for 30 mins by FITC/propidium iodide staining based flow cytometry (reference value: 35.5%); type: functional; parameters: scale not given: the % may be the effect or the level left
Procedure, shortened: (§2)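 BEL-7402 cells (3 × 10⁵ per well) exposed to compounds 1 h, then labeled with 10 μM BrdU for 30 min; trypsinized, fixed in 70% ethanol at −20 °C ≥1 h, 2 N HCl 20 min, neutralized with 0.1 M borate, stained with anti-BrdU-FITC plus PI 30 min; BrdU-positive cells quantified by flow cytometry; three independent experiments, mean + SD.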

Bel-7402 [6] = assay: Antiproliferative activity against human Bel7402 cells assessed as reduction in cell viability at 0.12 to 10 nM up to 10 days by fluorescence-based cell imaging method; type: functional
Procedure, shortened: (§3)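 Live-cell imaging (IncuCyte ZOOM) of BEL-7402 cells seeded at 1.5 × 10⁴ per well in 12-well plates. Cells treated in triplicate with a concentration gradient and imaged continuously for 10 days to build growth curves.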

Bel-7402 [7] = assay: Induction of apoptosis in human Bel7402 cells assessed as early apoptotic cells at 1 nM after 72 hrs by Annexin V/propidium iodide staining based flow cytometric analysis (reference value: 3.66%); type: functional
Procedure, shortened: (§4)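 BEL-7402 cells (3 × 10⁵ per well, 6-well plates) exposed for 72 h. Harvested, PBS-washed, resuspended in cold binding buffer with annexin V–FITC and PI, and stained 15 min in the dark at room temperature. Early apoptotic, late apoptotic and necrotic fractions quantified by flow cytometry.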

K562/Adr = assay: Effect on P-gp expression in human K562/ADR cells up to 100 nM after 24 hrs by Western blot analysis; type: functional, cell-based
Bel-7402 [8] = assay: Inhibition of DNA synthesis in human Bel7402 cells assessed as BrdU incorporation at 10 nM preincubated for 1 hr followed by BrdU addition for 30 mins by FITC/propidium iodide staining based flow cytometry (reference value: 35.5%); type: functional; parameters: scale not given: the % may be the effect or the level left; procedure, shortened: as §2
KB = assay: Cell cycle arrest in human KB/VCR cells assessed as delay in progression of S-phase to G2-phase at 10 nM pre-treated with aphidicolin for 16 hrs followed by compound addition measured up to 12 hrs by propidium iodide staining-based flow cytometric method; type: functional; procedure, shortened: as §1
[9] = Cytotoxicity against Sprague-Dawley rat primary neuronal cells assessed as reduction in cell viability at 300 nM after 24 hrs by MTT assay; type: cell-based; details: read-out: INH
[10] = Cytotoxicity against Sprague-Dawley rat primary neuronal cells assessed as reduction in cell viability after 24 hrs by MTT assay; type: cell-based
Bel-7402 [11] = assay: Inhibition of colony formation in human Bel7402 cells after 24 hrs by SRB staining-based plate colony formation assay; type: functional, cell-based
Procedure, shortened: (§5)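 BEL-7402 cells seeded at 200 per well, treated in triplicate 24 h, washed twice with PBS, then grown 12 days in fresh medium; colonies stained with SRB and those ≥1 mm diameter counted; three independent experiments, mean ± SD.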

KB-V1 = assay: Growth inhibition of human KBV1 cells after 8 days by methylene blue-staining based spectrophotometry; type: functional; details: KB-V1, 192 h
Bel-7402 [12] = assay: Antiproliferative activity against human Bel7402 cells assessed as reduction in cell viability at 0.012 to 1 uM up to 10 days by fluorescence-based cell imaging method; type: functional; procedure, shortened: as §3
[13] = Growth inhibition of human KB-MDR cells after 8 days by methylene blue-staining based spectrophotometry; type: functional; details: 192 h
Bel-7402 [14] = assay: Inhibition of colony formation in human Bel7402 cells at 0.01 to 10 uM after 24 hrs by SRB staining-based plate colony formation assay; type: functional, cell-based; procedure, shortened: as §5
Bel-7402 [15] = assay: Induction of apoptosis in human Bel7402 cells assessed as late apoptotic cells at 1 uM after 72 hrs by Annexin V/propidium iodide staining based flow cytometric analysis (reference value: 3.6%); type: functional; procedure, shortened: as §4
Bel-7402 [16] = assay: Inhibition of DNA synthesis in human Bel7402 cells assessed as BrdU incorporation at 10 uM preincubated for 1 hr followed by BrdU addition for 30 mins by FITC/propidium iodide staining based flow cytometry (reference value: 35.5%); type: functional; parameters: scale not given: the % may be the effect or the level left; procedure, shortened: as §2
Bel-7402 [17] = assay: Induction of apoptosis in human Bel7402 cells assessed as early apoptotic cells at 1 uM after 72 hrs by Annexin V/propidium iodide staining based flow cytometric analysis (reference value: 3.66%); type: functional; procedure, shortened: as §4
Bel-7402 [18] = assay: Induction of apoptosis in human Bel7402 cells assessed as viable cells at 10 uM after 72 hrs by Annexin V/propidium iodide staining based flow cytometric analysis (reference value: 92.4%); type: functional; details: Bel-7402, 72 h, read-out: Activity
Bel-7402 [19] = assay: Induction of apoptosis in human Bel7402 cells assessed as late apoptotic cells at 10 uM after 72 hrs by Annexin V/propidium iodide staining based flow cytometric analysis (reference value: 3.6%); type: functional; procedure, shortened: as §4
[20] = Growth inhibition of human KB-HU-R cells after 8 days by methylene blue-staining based spectrophotometry; type: functional; details: 192 h

For COc1cc2c3c(c4ccc(O)cc4c2cc1OC)CN1CCCC[C@@H]1C3, the Activity (Bel-7402 [1]) was 50.3%, the Activity (Bel-7402 [2]) was “inactive” and the Activity (Bel-7402 [3]) was “Dose-dependent effect”. For the same molecule, the Activity (Zip-177) was “Active”, the “Ratio IC50” value [4] was 3 - 4 and the Activity (Bel-7402 [5]) was 28.6%. For the same molecule, the inhibition (Bel-7402 [6]) was “Active”, the Activity (Bel-7402 [7]) was 3.11% and the Activity (K562/Adr) was “inactive”. The Activity (Bel-7402 [8]) was 5.07%, the Activity (KB) was “Active” and the cytotoxicity at 24 h, 0.3 µM [9] was 50%. For the same molecule, the “inhibition (INH)” value [10] was “Dose-dependent effect” and the inhibition (Bel-7402 [11]) was “Dose-dependent effect”.

In the case of COc1cc2c3c(c4cc(OC)c(OC)cc4c2cc1OC)[C@H](O)[C@@H]1CCCN1C3, the GI50 (KB-V1) is reported as 30 nM, the inhibition (Bel-7402 [12]) is reported as “Active” and the GI50 [13] is reported as 30 nM. For the same molecule, the inhibition (Bel-7402 [14]) was “Active”, the Activity (Bel-7402 [15]) was 1.92% and the Activity (Bel-7402 [16]) was 1.9%. For the same molecule, the Activity (Bel-7402 [17]) was 2.56%, the viability at 10 µM (Bel-7402 [18]) was 85.1% and the Activity (Bel-7402 [19]) was 11.5%. It also gave a GI50 [20] of 30 nM.
